Experimental data as given in ChEMBL document CHEMBL1140172, “5-N-methylated quindoline derivatives as telomeric g-quadruplex stabilizing ligands: effects of 5-N positive charge on quadruplex binding affinity and cell proliferation” (J Med Chem, 2008).
The source made the active and inactive calls. The calls are words filed in the database; no cut-off is given here.

Legend:
[1] = Binding affinity to synthetic HTG21 telomere assessed as conversion of preformed hybrid-type G-quadruplex to antiparallel G-quadruplex structure at 5 uM in presence of K+ ions by CD spectroscopy
Procedure, shortened: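 CD on HTG21 at 5 µM strand in 10 mM Tris-HCl pH 7.4 with 100 mM KCl. Sample heated to 95 °C for 5 min, slowly cooled, held at 4 °C overnight. Titrated with 0–5 mol equiv compound. Scans from 230–450 nm at 25 °C, buffer baseline subtracted, at least three scans averaged.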

[2] = Inhibition of amplification of synthetic HTG21 telomere assessed as G-quadruplex stabilization by PCR
Procedure, shortened: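 PCR stop assay with HTG21 and its partial complementary oligonucleotide (10 pmol each), 0.16 mM dNTP, 2.5 U Taq and test compound. Program: 94 °C for 3 min, then 30 cycles of 94/58/72 °C for 30 s each. Products run on 15% native PAGE and silver stained. IC50 taken from band optical density as 50% inhibition of PCR.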

[3] = Binding affinity to synthetic HTG21 telomere assessed as change in G-qudraplex DNA melting temperature at 1 uM by FRET method
[4] = target: Telomerase reverse transcriptase (Homo sapiens, UniProt O14746); assay: Inhibition of telomerase in human MCF7 cells by cell-free telomerase repeat amplification protocol assay
Procedure, shortened: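 Modified TRAP using 100 ng of MCF-7 extract in 20 mM Tris-HCl pH 8.0 with 63 mM KCl, 1.5 mM MgCl2, 1 mM EGTA, 50 µM dNTPs, primers TSG4/TS/CXext/NT and a TSNT internal control. Compound or water added, 30 min elongation at 30 °C, then 30 PCR cycles. Read-out by 10% native PAGE with silver stain; TelIC50 from band optical density.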

[5] = Binding affinity to synthetic HTG21 telomere by competition dialysis method
Procedure, shortened: (§1)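 Competition dialysis, Tris-HCl 10 mM pH 7.4 with 100 mM NaCl. Each nucleic acid (0.5 mL, 45 µM monomeric unit) in a 1000 MWCO dialysis unit, all dialyzed together against a common ligand solution for 24 h at room temperature. DNA samples brought to 1% SDS. Total ligand in each tube and free ligand in dialysate read by absorbance (425 or 415 nm). Bound = total − free.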

[6] = Binding affinity to synthetic Pu27 oligonucleotide by competition dialysis method; procedure, shortened: as §1
[7] = Binding affinity to synthetic HT7 oligonucleotide by competition dialysis method; procedure, shortened: as §1
[8] = Binding affinity to synthetic [d(T2AG3)] oligonucleotide by NMR spectroscopy
Procedure, shortened: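 1H NMR titration at 25 °C of HPLC-purified d(T2AG3) at 0.5 mM in 90% H2O/10% D2O with 150 mM KCl and 25 mM potassium phosphate pH 7.0. Watergate water suppression; imino proton shifts monitored.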

[9] = Binding affinity to synthetic [d(T2AG3)] oligonucleotide assessed as increase in DNA melting temperature by NMR spectroscopy
Procedure, shortened: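 1H NMR thermal denaturation of d(T2AG3) at 0.5 mM in 90% H2O/10% D2O with 150 mM KCl and 25 mM potassium phosphate pH 7.0. Spectra recorded every 5 °C from 25–90 °C after 15 min equilibration at each step, Watergate water suppression.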

HL-60 [10] = assay: Decrease in telomere length in human HL60 cells at 0.06 uM after 16 days by telomeric restriction fragment length assay; assay type: functional, cell-based
Procedure, shortened: (§2)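 Cells were reseeded every 4 days with continuous compound or 0.1% DMSO for 16 days. Genomic DNA was cut with HinfI/RsaI and run on 0.8% agarose. It was then Southern blotted and probed with a DIG-labelled telomeric repeat probe, detected by anti-DIG alkaline phosphatase chemiluminescence to give TRF length.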

HL-60 [11] = assay: Decrease in telomere length in human HL60 cells at 0.03 uM after 16 days by telomeric restriction fragment length assay; assay type: functional, cell-based; procedure, shortened: as §2
CA46 [12] = assay: Decrease in telomere length in human CA46 cells at 0.06 uM after 16 days by telomeric restriction fragment length assay; assay type: functional, cell-based; procedure, shortened: as §2
HL-60 [13] = assay: Cytotoxicity against human HL60 cell after 48 hrs by MTT assay; assay type: functional, cell-based; settings: HL-60, 48 h
Procedure, shortened: (§3)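 MTT assay: cells seeded at 1.0 × 10^3 per well in RPMI-1640 with 10% FBS and exposed to a range of ligand concentrations for 48 h at 37 °C, 5% CO2. MTT added for 4 h, formazan dissolved in DMSO, OD read at 570 nm. Each dose run in triplicate; IC50 from mean OD versus concentration curves.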

CA46 [14] = assay: Cytotoxicity against human CA46 cell after 48 hrs by MTT assay; assay type: functional, cell-based; settings: CA46, 48 h; procedure, shortened: as §3
HL-60 [15] = assay: Growth inhibition in human HL60 cells at 0.06 uM after 12 days; assay type: functional, cell-based
Procedure, shortened: (§4)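 Long-term culture: 1.0 × 10^5 cells per flask with ligand at 0.03 or 0.06 µM, or 0.1% DMSO. Every 4 days cells were counted and reseeded at 1.0 × 10^5 with fresh treatment, for 16 days. Each point done three times.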

HL-60 [16] = assay: Growth inhibition in human HL60 cells assessed as increase in population doubling time at 0.03 uM; assay type: functional, cell-based; procedure, shortened: as §4
CA46 [17] = assay: Growth inhibition in human CA46 cells at 0.06 uM after 12 days; assay type: functional, cell-based; procedure, shortened: as §4
CA46 [18] = assay: Growth inhibition in human CA46 cells assessed as increase in population doubling time at 0.03 uM; assay type: functional, cell-based; procedure, shortened: as §4
HL-60 [19] = assay: Induction of senescence in human HL60 cells at 0.06 uM administered continuously for 16 days by senescence-associated beta-galactosidase assay; assay type: functional, cell-based
Procedure, shortened: (§5)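 Cells were treated continuously with 0.06 µM ligand or 0.1% DMSO for 16 days. They were fixed in 2% formaldehyde/0.2% glutaraldehyde for 15 min at room temperature, washed in PBS, and stained overnight at 37 °C with 1 mg/mL X-Gal stain solution.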

CA46 [20] = assay: Induction of senescence in human CA46 cells at 0.06 uM administered continuously for 16 days by senescence-associated beta-galactosidase assay; assay type: functional, cell-based; procedure, shortened: as §5

Chain of Telomerase reverse transcriptase (O14746 whole entry): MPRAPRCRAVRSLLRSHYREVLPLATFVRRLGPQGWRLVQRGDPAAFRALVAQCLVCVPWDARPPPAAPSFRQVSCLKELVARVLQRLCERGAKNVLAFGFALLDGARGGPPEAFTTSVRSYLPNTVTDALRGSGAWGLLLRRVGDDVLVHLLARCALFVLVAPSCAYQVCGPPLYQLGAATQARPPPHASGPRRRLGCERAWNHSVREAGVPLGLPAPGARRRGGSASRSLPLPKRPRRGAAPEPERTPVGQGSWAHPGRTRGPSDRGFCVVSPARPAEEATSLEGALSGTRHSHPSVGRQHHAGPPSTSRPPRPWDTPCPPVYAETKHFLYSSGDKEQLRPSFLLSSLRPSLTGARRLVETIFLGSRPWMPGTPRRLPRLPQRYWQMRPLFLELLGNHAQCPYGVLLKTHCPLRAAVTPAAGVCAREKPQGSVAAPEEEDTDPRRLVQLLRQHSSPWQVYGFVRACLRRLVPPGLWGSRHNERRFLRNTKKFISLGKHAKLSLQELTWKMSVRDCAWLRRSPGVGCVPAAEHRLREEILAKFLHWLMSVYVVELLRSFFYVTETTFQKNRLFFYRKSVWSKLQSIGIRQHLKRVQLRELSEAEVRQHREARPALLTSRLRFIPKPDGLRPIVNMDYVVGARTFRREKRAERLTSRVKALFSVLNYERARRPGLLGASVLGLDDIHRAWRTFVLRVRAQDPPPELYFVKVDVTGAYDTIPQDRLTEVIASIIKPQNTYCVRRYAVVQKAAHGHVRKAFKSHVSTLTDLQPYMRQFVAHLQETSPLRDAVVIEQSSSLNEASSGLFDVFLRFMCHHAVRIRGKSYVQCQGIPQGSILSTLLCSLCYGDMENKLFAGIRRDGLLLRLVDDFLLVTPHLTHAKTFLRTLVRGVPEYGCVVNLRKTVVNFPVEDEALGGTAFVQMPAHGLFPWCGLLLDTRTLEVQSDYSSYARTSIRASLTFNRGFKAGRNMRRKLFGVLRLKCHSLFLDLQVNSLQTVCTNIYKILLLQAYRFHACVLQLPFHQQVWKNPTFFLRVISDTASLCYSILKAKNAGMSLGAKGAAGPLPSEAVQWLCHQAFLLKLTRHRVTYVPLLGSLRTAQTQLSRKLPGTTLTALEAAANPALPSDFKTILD

Compound	Activity [1]	IC50 [2]	ΔTm [3]	IC50 [4]	other results
CCN(CC)CCNc1c2ccccc2[n+](C)c2c1oc1ccccc12	Active	13 µM	12 °C		
C[n+]1c2ccccc2c(NCCN2CCOCC2)c2oc3ccccc3c21	Active	> 20 µM	9 °C		
CCN(CC)CCCNc1c2ccccc2[n+](C)c2c1[nH]c1c(F)cc(F)cc12	Active	5.5 µM	15 °C	0.27 µM	
CCN(CC)CCNc1c2ccccc2[n+](C)c2c1[nH]c1ccc(F)cc12	Active	18 µM	12 °C		
CCN(CC)CCCNc1c2ccccc2[n+](C)c2c1[nH]c1ccc(F)cc12	Active	5 µM	18 °C	0.2 µM	
C[n+]1c2ccccc2c(NCCO)c2oc3ccccc3c21	Active	> 20 µM	4 °C		
CN(C)CCNc1c2ccccc2[n+](C)c2c1[nH]c1ccccc12	Active	10.3 µM	13 °C		
CCN(CC)CCNc1c2ccccc2[n+](C)c2c1[nH]c1c(F)cc(F)cc12	Active	15 µM	11 °C		
CN(C)CCCNc1c2ccccc2[n+](C)c2c1oc1ccccc12	Active	6.1 µM	14 °C	0.37 µM	
C[n+]1c2ccccc2c(NCCN2CCOCC2)c2[nH]c3ccccc3c21	Active	> 20 µM	10 °C		
C[n+]1c2ccccc2c(NCCCO)c2oc3ccccc3c21	Active	> 20 µM	10 °C		
C[n+]1c2ccccc2c(NCCCN2CCOCC2)c2[nH]c3ccccc3c21	Active	> 20 µM	12 °C		
CN(C)CCCNc1c2ccccc2nc2c1[nH]c1ccccc12		> 20 µM	9 °C	0.63 µM	
CN(C)CCNc1c2ccccc2[n+](C)c2c1[nH]c1c(F)cc(F)cc12	Active	> 20 µM	11 °C		
CN(C)CCNc1c2ccccc2[n+](C)c2c1oc1ccccc12	Active	11.5 µM	11 °C		
CCN(CC)CCCNc1c2ccccc2[n+](C)c2c1oc1ccccc12	Active	5.7 µM	15 °C		
C[n+]1c2ccccc2c(NCCCO)c2[nH]c3ccccc3c21	Active	> 20 µM	7 °C		
C[n+]1c2ccccc2c(NCCO)c2[nH]c3ccccc3c21	Active	> 20 µM	5 °C		
C[n+]1c2ccccc2c(NCCCN2CCOCC2)c2oc3ccccc3c21	Active	18 µM	13 °C		
CCN(CC)CCCNc1c2ccccc2[n+](C)c2c1[nH]c1ccccc12	Active	5.1 µM	19 °C	0.16 µM	
CCN(CC)CCNc1c2ccccc2[n+](C)c2c1[nH]c1ccccc12	Active	12 µM	12 °C		
CN(C)CCCNc1c2ccccc2[n+](C)c2c1[nH]c1ccccc12	Active	4.5 µM	17 °C	0.22 µM	Activity [5]: Active; Activity [6]: Active; Activity [7]: Active
CN(C)CCNc1c2ccccc2[n+](C)c2c1[nH]c1ccc(F)cc12	Active	13 µM	14 °C		
CN(C)CCCNc1c2ccccc2[n+](C)c2c1[nH]c1ccc(F)cc12	Active	8 µM	14 °C	0.31 µM	Activity [8]: Active; ΔTm [9]: 25 °C; Activity (HL-60 [10]): Active; Activity (HL-60 [11]): Active; Activity (CA46 [12]): Active; IC50 (HL-60 [13]): 1.21 µM; IC50 (CA46 [14]): 1.36 µM; Activity (HL-60 [15]): Active; Activity (HL-60 [16]): Active; Activity (CA46 [17]): Active; Activity (CA46 [18]): Active; Activity (HL-60 [19]): Active; Activity (CA46 [20]): Active
CN(C)CCCNc1c2ccccc2[n+](C)c2c1[nH]c1c(F)cc(F)cc12	Active	9 µM	15 °C	0.4 µM	
